In ChEMBL document CHEMBL1139866, “Synthesis and antimalarial property of orally active phenoxazinium salts” (J Med Chem, 2007):
Where “and” joins values, the source holds several entries; their conditions need not be identical. Equal entries are not always repeated.

Experiments:
Plasmodium berghei [1] = experiment: Antimalarial activity against Plasmodium berghei NK65 infected ICR mice (Mus musculus) as reduced parasitaemia at 5 mg/kg intraperitoneal dose on day 4; type: functional; design: scale not given: the % may be the effect or the level left
Procedure, shortened: (§1)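 Peters' four-day suppressive test with P. berghei NK-65 (drug-sensitive) in groups of five ICR mice, dosed intraperitoneally once daily for 4 days. Parasitemia on day 4 is compared with untreated infected controls to give % suppression. Survival is followed after treatment as mean survival days, observed up to day 30.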

Mus musculus [2] = experiment: Effect on survival of Plasmodium berghei NK65 infected ICR mice (Mus musculus) assessed as mean survival days at 5 mg/kg, intraperitoneal after 4 days; type: functional
Procedure, shortened: (§2)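 Peters' four-day suppressive test in groups of five ICR mice infected with drug-sensitive P. berghei NK-65. Compound given ip once daily for 4 days. Day-4 parasitemia compared with untreated controls to give % suppression. Mice observed after the end of treatment to record mean survival days and the number alive on day 30.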

Plasmodium falciparum = experiment: Antimalarial activity against chloroquine-resistant Plasmodium falciparum K1 after 48 hrs; type: functional, organism-based
[3] = Ratio of EC50 for rat L6 cells to EC50 for Plasmodium falciparum K1; type: functional
Procedure, shortened: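 Selectivity index is the EC50 against rat skeletal myoblast L-6 cells divided by the in vitro EC50 against chloroquine-resistant P. falciparum K1, which was assayed by the Desjardins method.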

Mus musculus [4] = experiment: Effect on survival of Plasmodium berghei NK65 infected ICR mice (Mus musculus) assessed as mean survival days at 2.5 mg/kg, intraperitoneal after 4 days; type: functional; procedure, shortened: as §2
Plasmodium berghei [5] = experiment: Antimalarial activity against Plasmodium berghei NK65 infected ICR mice (Mus musculus) as reduced parasitaemia after 2.5 mg/kg intraperitoneal dose on day 4; type: functional; design: scale not given: the % may be the effect or the level left; procedure, shortened: as §1
Plasmodium berghei [6] = experiment: Antimalarial activity against Plasmodium berghei NK65 infected ICR mice (Mus musculus) as reduced parasitaemia after 20 mg/kg intraperitoneal dose on day 4; type: functional; design: scale not given: the % may be the effect or the level left; procedure, shortened: as §1
Mus musculus [7] = experiment: Survival of Plasmodium berghei NK65 infected ICR mice (Mus musculus) at 20 mg/kg, intraperitoneal after 4 days; type: functional; procedure, shortened: as §2
Mus musculus [8] = experiment: Effect on survival of Plasmodium berghei NK65 infected ICR mice (Mus musculus) assessed as mean survival days at 20 mg/kg, intraperitoneal after 4 days; type: functional; procedure, shortened: as §2
Plasmodium berghei [9] = experiment: Antimalarial activity against Plasmodium berghei NK65 infected ICR mice (Mus musculus) as reduced parasitaemia on 10 mg/kg intraperitoneal dose on day 4; design: scale not given: the % may be the effect or the level left
Mus musculus [10] = experiment: Effect on survival of Plasmodium berghei NK65 infected ICR mice (Mus musculus) assessed as mean survival days at 10 mg/kg, intraperitoneal after 4 days; type: functional; procedure, shortened: as §2
Mus musculus [11] = experiment: Effect on survival of Plasmodium berghei NK65 infected ICR mice (Mus musculus) assessed as mean survival days at 90 mg/kg/day, oral after 4 days
Plasmodium berghei [12] = experiment: Antimalarial activity against Plasmodium berghei NK65 infected ICR mice (Mus musculus) as reduced parasitaemia at 90 mg/kg/day oral dose after 4 days; design: scale not given: the % may be the effect or the level left
Rattus norvegicus [13] = experiment: AUC (0-480 mins) in Wistar rat at 10 mg/kg, iv; type: ADME, organism-based, Plasma; design: time < 8 hr, dose 10 mg/kg, route intravenous; conditions: in vivo, 8 h
Procedure, shortened: (§3)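 Preliminary pharmacokinetics in Wistar rats given 10 mg kg^-1 as a saline solution, either intravenously or orally. Values are the average of three animals. Half-life is determined for each route, and oral bioavailability is obtained by comparing the oral and intravenous routes.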

Mus musculus [14] = experiment: Effect on survival of Plasmodium berghei NK65 infected ICR mice (Mus musculus) assessed as mean survival days at 12 times of 30 mg/kg/8hrs, oral
Mus musculus [15] = experiment: Effect on survival of Plasmodium berghei NK65 infected ICR mice (Mus musculus) assessed as mean survival days at 12 times of 15 mg/kg/8hrs, oral
Plasmodium berghei [16] = experiment: Antimalarial activity against Plasmodium berghei NK65 infected ICR mice (Mus musculus) as reduced parasitaemia after 12 oral doses of 30 mg/kg/8hrs; design: scale not given: the % may be the effect or the level left
[17] = Oral bioavailability in Wistar rat at 10 mg/kg, po; type: ADME, organism-based; conditions: in vivo; procedure, shortened: as §3
Mus musculus [18] = experiment: Effect on survival of Plasmodium berghei NK65 infected ICR mice (Mus musculus) assessed as mean survival days at 50 mg/kg/day, oral after 4 days
Plasmodium berghei [19] = experiment: Antimalarial activity against Plasmodium berghei NK65 infected ICR mice (Mus musculus) as reduced parasitaemia at 50 mg/kg/day oral dose after 4 days; design: scale not given: the % may be the effect or the level left
[20] = Half life in Wistar rat at 10 mg/kg, po; type: ADME, organism-based; design: dose 10 mg/kg, route oral; conditions: in vivo; procedure, shortened: as §3
Plasmodium berghei [21] = experiment: Antimalarial activity against Plasmodium berghei NK65 infected ICR mice (Mus musculus) as reduced parasitaemia at 100 mg/kg/day oral dose after 4 days; design: scale not given: the % may be the effect or the level left
Mus musculus [22] = experiment: Effect on survival of Plasmodium berghei NK65 infected ICR mice (Mus musculus) assessed as mean survival days at 25 mg/kg/day, oral after 4 days
[23] = Half life in Wistar rat at 10 mg/kg, iv; type: ADME, organism-based; design: dose 10 mg/kg, route intravenous; conditions: in vivo; procedure, shortened: as §3
Mus musculus [24] = experiment: Effect on survival of Plasmodium berghei NK65 infected ICR mice (Mus musculus) assessed as mean survival days at 100 mg/kg/day, oral after 1 day
Rattus norvegicus [25] = experiment: AUC (0-480 mins) in Wistar rat at 10 mg/kg, po; type: ADME, organism-based, Plasma; design: time < 8 hr, dose 10 mg/kg, route oral; conditions: in vivo, 8 h; procedure, shortened: as §3
Plasmodium berghei [26] = experiment: Antimalarial activity against Plasmodium berghei NK65 infected ICR mice (Mus musculus) as reduced parasitaemia after 12 doses of 15 mg/kg/8hrs; type: functional; design: scale not given: the % may be the effect or the level left
Procedure, shortened: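 Oral four-day suppressive test against P. berghei NK-65 in five ICR mice, using short-span dosing every 8 h for 12 doses in total. % parasitemia suppression on day 4 is calculated against untreated infected controls, and mean survival days and mice alive on day 30 are recorded.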

Plasmodium berghei [27] = experiment: Antimalarial activity against Plasmodium berghei NK65 infected ICR mice (Mus musculus) as reduced parasitaemia on day 4 after 1 day at 100 mg/kg/day oral dose; design: scale not given: the % may be the effect or the level left
Plasmodium berghei [28] = experiment: Antimalarial activity against Plasmodium berghei NK65 infected ICR mice (Mus musculus) as reduced parasitaemia on 25 mg/kg/day oral dose after 4 days; design: scale not given: the % may be the effect or the level left
Mus musculus [29] = experiment: Effect on survival of Plasmodium berghei NK65 infected ICR mice (Mus musculus) assessed as mean survival days at 100 mg/kg/day, oral after 4 days
Plasmodium berghei [30] = experiment: Antimalarial activity against Plasmodium berghei NK65 infected ICR mice (Mus musculus) as reduced parasitaemia at 30 mg/kg intraperitoneal dose on day 4; type: functional; design: scale not given: the % may be the effect or the level left; procedure, shortened: as §2
Mus musculus [31] = experiment: Effect on survival of Plasmodium berghei NK65 infected ICR mice (Mus musculus) assessed as mean survival days at 30 mg/kg, intraperitoneal after 4 days; type: functional; procedure, shortened: as §2
[32] = Plasmodium falciparum, K1, 48 h

SMILES: CCN(C)c1ccc2nc3ccc(=[N+](C)C)cc-3oc2c1.[O-][Cl+3]([O-])([O-])[O-]
- Activity (Plasmodium berghei [1]): 71.7%
- Mean survival days (Mus musculus [2]): 6.7 days

SMILES: CN(C)c1ccc2nc3ccc(=[N+](C)C)cc-3oc2c1.[Cl-].[Cl][Zn][Cl]
- Activity (Plasmodium berghei [1]): 17.1%
- EC50 (Plasmodium falciparum; [32]): 12.6 nM
- Ratio [3]: 700
- Mean survival days (Mus musculus [2]): 5.6 days

SMILES: CCN(CC)c1ccc2nc3ccc(=[N+](C)C)cc-3oc2c1.[Cl-]
- Mean survival days (Mus musculus [4]): 7.8 days
- Activity (Plasmodium berghei [5]): 58.7%
- Activity (Plasmodium berghei [1]): 85.3%
- Activity (Plasmodium berghei [6]): 100%
- Activity (Mus musculus [7]): 40%
- Mean survival days (Mus musculus [8]): >17 days
- Activity (Plasmodium berghei [9]): 99.9%
- Mean survival days (Mus musculus [10]): 13 days
- Mean survival days (Mus musculus [2]): 10 days

SMILES: CN(C)c1ccc2nc3ccc(=[N+](C)C)cc-3oc2c1.[O-][Cl+3]([O-])([O-])[O-]
- Activity (Plasmodium berghei [1]): 45.9%
- Mean survival days (Mus musculus [2]): 6.7 days

SMILES: CCN(CC)c1ccc2nc3ccc(=[N+](C)C)cc-3oc2c1.[O-][Cl+3]([O-])([O-])[O-]
- Activity (Plasmodium berghei [1]): 77%
- Mean survival days (Mus musculus [2]): 9.4 days

SMILES: CN(C)c1cc(O)c2nc3ccc(=[N+](C)C)cc-3oc2c1.[Cl-]
- Activity (Plasmodium berghei [1]): 4.2%
- Mean survival days (Mus musculus [2]): 5.3 days

SMILES: CCN(CC)c1ccc2nc3ccc(N(CC)CC)cc3[o+]c2c1.[Cl-]
- Activity (Plasmodium berghei [5]): 30.5%
- Activity (Plasmodium berghei [1]; 5 mg/kg): 80.6% and 46.3%
- Activity (Plasmodium berghei [6]): 95.8%
- Mean survival days (Mus musculus [11]): >24 days
- Activity (Plasmodium berghei [12]): 100%
- AUC (Rattus norvegicus [13]): 717 ng·h/mL
- Mean survival days (Mus musculus [14]): >13 days
- Mean survival days (Mus musculus [15]): 14 days
- Activity (Plasmodium berghei [16]): 100%
- bioavailability [17]: 96.3%
- Mean survival days (Mus musculus [8]): >14 days
- Mean survival days (Mus musculus [18]): 14 days
- Activity (Plasmodium berghei [19]): 98.6%
- half-life [20]: 59.2 min
- Activity (Plasmodium berghei [21]): 100%
- Mean survival days (Mus musculus [22]): 7.6 days
- half-life [23]: 5.8 min
- EC50 (Plasmodium falciparum): 2.8 nM
- EC50 (Plasmodium falciparum; [32]): 4.7 nM
- Mean survival days (Mus musculus [24]): 13 days
- Activity (Plasmodium berghei [9]): 80.4%
- Mean survival days (Mus musculus [10]): >11 days
- AUC (Rattus norvegicus [25]): 690 ng·h/mL
- Activity (Plasmodium berghei [26]): 100%
- Ratio [3]: 830 and 2400
- Activity (Plasmodium berghei [27]): 100%
- Activity (Plasmodium berghei [28]): 82.3%
- Mean survival days (Mus musculus [29]): >28 days

SMILES: CCCCN(CCCC)c1ccc2nc3ccc(=[N+](CC)CC)cc-3oc2c1.[Cl-]
- Activity (Plasmodium berghei [1]): 83.1%
- EC50 (Plasmodium falciparum; [32]): 2.4 nM
- Ratio [3]: 350
- Mean survival days (Mus musculus [2]): 16 days

SMILES: CCCCN(CCCC)c1ccc2nc3ccc(=[N+](C)C)cc-3oc2c1.[O-][Cl+3]([O-])([O-])[O-]
- Activity (Plasmodium berghei [1]): 90.3%
- Mean survival days (Mus musculus [2]): 11.4 days

SMILES: CN1CCN(c2cc(OC(=O)C(C)(C)C)c3nc4ccc(=[N+](C)C)cc-4oc3c2)CC1.[Cl-]
- Activity (Plasmodium berghei [1]): 19.9%
- EC50 (Plasmodium falciparum; [32]): 270 nM
- Ratio [3]: 160
- Mean survival days (Mus musculus [2]): 5.4 days

SMILES: CN1CCN(c2cc(O)c3nc4ccc(=[N+](C)C)cc-4oc3c2)CC1.[Cl-]
- Activity (Plasmodium berghei [1]): 17.4%
- EC50 (Plasmodium falciparum; [32]): 200 nM
- Ratio [3]: 440
- Mean survival days (Mus musculus [2]): 5.3 days

SMILES: C[N+](C)=c1ccc2nc3ccc(N4CCNCC4)cc3oc-2c1.[Cl-]
- Activity (Plasmodium berghei [1]): 54.8%
- Activity (Plasmodium berghei [6]): 98.1%
- Activity (Plasmodium berghei [30]): 100%
- Mean survival days (Mus musculus [8]): 17.6 days
- Activity (Plasmodium berghei [21]): 100%
- EC50 (Plasmodium falciparum; [32]): 28 nM
- Activity (Plasmodium berghei [9]): 78.5%
- Mean survival days (Mus musculus [31]): 16.4 days
- Mean survival days (Mus musculus [10]): 7.4 days
- Ratio [3]: 2300
- Mean survival days (Mus musculus [2]): 6 days
- Mean survival days (Mus musculus [29]): 17 days

SMILES: CCN(CC)CCCC(C)Nc1ccnc2cc(Cl)ccc12 (centres undefined) [CHLOROQUINE]
- EC50 (Plasmodium falciparum; [32]): 1500 nM
- Activity (Plasmodium berghei [9]): 90.6%
- Mean survival days (Mus musculus [10]): 22.7 days
- Ratio [3]: 32
